Test results reported in article PMC4085996 (ChemMedChem, 2014).
Where “and” joins values, the source holds several entries; their conditions need not be identical. Equal entries are not always repeated. Where two headings read alike, the source gives them in different places.

Key:
[1] = system: HIV-1 RT multidrug-resistant (RTMDR) viral strain; conditions: read-out: EC50 RTMDR (prior studies); same assays for leads and drugs; cited from earlier work
[2] = system: HIV-1 IIIB (wt); experiment: HIV-1 infection assay using MT-2 cells; format: cell-based
Procedure, shortened: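 MT-2 cells (10^4/well) infected overnight with 100 TCID50 HIV-1 IIIB in RPMI 1640 plus 10% FBS, with or without graded concentrations of test compound. Medium then replaced with compound-free medium. On day 4 post-infection, supernatants mixed with equal volume 5% Triton X-100 and p24 antigen quantified by ELISA. EC50 calculated from percent inhibition of p24 production.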

[3] = system: HIV-1 NL4-3 (wild-type) virus; experiment: microbe, parasite or virus in culture; format: cell-based
[4] = CytoTox-Glo cytotoxicity assay; format: cell-based; conditions: human, TZM-bl cells
Procedure, shortened: (§1)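 Run alongside the antiviral assays. TZM-bl cells were cultured for one day with graded concentrations of test compound. Percent viable cells was determined with the CytoTox-Glo kit according to the manufacturer's protocol.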

[5] = Microsomal stability assay; format: in vitro ADME; conditions: 1 μM compound, 0.1 mg/mL human liver microsomes, 37 °C
[6] = Aqueous solubility measurement; format: physicochemical; conditions: triplicate; for Aqueous solubility pH 2.0: pH 2.0, HPLC method; for Aqueous solubility pH 7.4: pH 7.4, HPLC method
[7] = system: HIV-1 RTMDR (RT L74V, M41L, V106A, T215Y); format: cell-based; conditions: TZM-bl cells; for Resistance fold change RTMDR: versus NL4-3(wt); for EC50: read-out: EC50 RTMDR
[8] = system: TZM-bl cells; experiment: CytoTox-Glo cytotoxicity assay; format: cell-based; conditions: one day, average of two independent tests
Procedure, shortened: as §1

[9] = system: HIV-1 NL4-3 K101E mutant; format: cell-based; conditions: TZM-bl cells; for Resistance fold change K101E: versus NL4-3(wt); for EC50: read-out: EC50 K101E
[10] = system: HIV-1 NL4-3 E138K mutant; format: cell-based; conditions: TZM-bl cells; for Resistance fold change E138K: versus NL4-3(wt); for EC50: read-out: EC50 E138K
[11] = Log P measurement; format: physicochemical; conditions: measured at pH7.4 by HPLC method, triplicate
[12] = system: HIV-1 A17 (K103N and Y181C); format: cell-based; conditions: MT-2 cells; for Resistance fold change A17: versus IIIB (wt); for EC50: read-out: EC50 A17
[13] = system: HIV-1 wild-type and resistant viral strains with RTMDR, K101E or E138K mutation; experiment: Text summary: antiviral potency over wild-type and resistant strains; format: cell-based
[14] = read-out: EC50 (NL4-3 infection of TZM-bl cells), mean ± SD, at least three independent experiments
[15] = read-out: EC50 NL4-3(wt), TZM-bl cells, Table 2
[16] = read-out: EC50 IIIB (wt), MT-2 cells

In the case of `Cc1cc(C#N)cc(C)c1Oc1nc(Nc2ccc(C#N)cc2)nc(N)c1Br` [1a, etravirine], the EC50 [1] is listed as 1 nM.
In the case of `Cc1cc(/C=C/C#N)cc(C)c1Nc1ccnc(Nc2ccc(C#N)cc2)n1` [1b, rilpivirine, reference compound], the EC50 ([2]; Human immunodeficiency virus 1, IIIB, MT2, read-out: EC50 IIIB (wt)) is listed as 0.49 nM, the EC50 ([3]; Human immunodeficiency virus 1, NL43, TZM-bl, read-out: EC50 NL4-3(wt)) is listed as 0.44 nM and the EC50 [1] is listed as 0.49 nM. The CC50 at 1 day [4] was 19400 nM and the “HLM t1/2” value [5] was 39.52 min.
For `N#Cc1ccc(Nc2nc(Oc3c(F)cccc3F)ccc2N)cc1` [6a, N^2-(4′-Cyanophenyl)amino-6-(2”,6”-difluoro)phenoxypyridin-3-amine], the “Aqueous solubility pH 2.0” value [6] was 8.42 μg/mL, the “Aqueous solubility pH 7.4” value [6] was 1.58 μg/mL and the EC50 [3, 14] was 6.78 ± 1.18 nM. For the same compound, the EC50 [3, 15] was 6.78 nM, the “Resistance fold change RTMDR” value [7] was 0.52 and the EC50 [7] was 3.55 nM. For the same compound, the CC50 [8] was 19200 nM, the “Resistance fold change K101E” value [9] was 7.82 and the EC50 [9] was 53 nM. The “HLM t1/2” value [5] was 44.01 min, the “Resistance fold change E138K” value [10] was 4.3 and the EC50 [10] was > 29 nM. The “log P” value [11] was >5.
For `N#Cc1ccc(Nc2nc(Oc3c(F)cc(Br)cc3F)ccc2N)cc1` [6b], the EC50 [3, 14] was 7.43 ± 1.1 nM and the CC50 [8] was > 9590 nM.
In the case of `N#Cc1ccc(Nc2nc(Oc3c(F)cc(CO)cc3F)ccc2N)cc1` [6c, N^2-(4′-Cyanophenyl)amino-6-(2”,6”-difluoro-4”-hydroxymethyl)phenoxypyridine-3-amine], the EC50 [3, 14] is reported as 57.1 ± 9.2 nM and the CC50 [8] is reported as > 27200 nM.
With `CC(=O)OCc1cc(F)c(Oc2ccc(N)c(Nc3ccc(C#N)cc3)n2)c(F)c1` [6d, N^2-(4′-Cyanophenyl)amino-6-(2”,6”-difluoro-4”-acetoxymethyl)phenoxypyridin-3-amine] the EC50 [3, 14] was 290 ± 46 nM.
With `N#Cc1ccc(Nc2nc(Oc3c(F)cc(C=NO)cc3F)ccc2N)cc1` [6e, N^2-(4′-Cyanophenyl)amino-6-(2”,6”-difluoro-4”-(hydroxyimino)methyl)phenoxy pyridin-3-amine] the EC50 [3, 14] was 261 ± 55.1 nM and the CC50 [8] was > 26200 nM.
For `N#Cc1ccc(Nc2nc(Oc3c(F)cc(C#N)cc3F)ccc2N)cc1` [6f, N^2-(4′-Cyanophenyl)amino-6-(2”,6”-difluoro-4”-cyano)phenoxypyridin-3-amine], the EC50 [3, 14] was 5.16 ± 1.57 nM and the CC50 [8] was > 9390 nM.
With `N#C/C=C/c1cc(F)c(Oc2ccc(N)c(Nc3ccc(C#N)cc3)n2)c(F)c1` [6g, (E)-N^2-(4′-Cyanophenyl)amino-6-(4”-cyanovinyl-2”,6”-difluoro)phenoxypyridin-3-amine] the “Aqueous solubility pH 2.0” value [6] was 1.27 μg/mL, the “Aqueous solubility pH 7.4” value [6] was 0.72 μg/mL and the EC50 [2, 16] was 1.11 nM. The EC50 [3, 14] was 0.75 ± 0.18 nM, the EC50 [3, 15] was 0.75 nM and the “Resistance fold change A17” value [12] was > 450. For the same compound, the EC50 [12] was > 500 nM, the “Resistance fold change RTMDR” value [7] was 46.3 and the EC50 [7] was 34.7 nM. For the same compound, the CC50 [8] was 11000 nM, the “Resistance fold change K101E” value [9] was 9.6 and the EC50 [9] was 7.2 nM. For the same compound, the “HLM t1/2” value [5] was 76.46 min, the “Resistance fold change E138K” value [10] was 10.3 and the EC50 [10] was 7.71 nM. The “log P” value [11] was 3.48.
`N#C/C(=C\c1cc(F)c(Oc2ccc(N)c(Nc3ccc(C#N)cc3)n2)c(F)c1)C(N)=O` [6h, (E)-6-[4”-(3-Amino-2-cyano-3-oxoprop-1-enyl)-2”,6”-difluoro]phenoxy-N^2-(4′-cyanophenyl)pyridin-2,3-diamine] showed an EC50 [3, 14] of 370 ± 59 nM and a CC50 [8] of 15800 nM.
In the case of `CC(=O)CCc1cc(F)c(Oc2ccc(N)c(Nc3ccc(C#N)cc3)n2)c(F)c1` [6i, N^2-(4′-Cyanophenyl)amino-6-(2”,6”-difluoro-4”-(3-oxobutyl)phenoxy)pyridin-3-amine], the EC50 [3, 14] is reported as 4.66 ± 0.95 nM and the CC50 [8] is reported as > 9800 nM.
Compound `CCCOC(=O)c1cc(F)c(Oc2ccc(N)c(Nc3ccc(C#N)cc3)n2)c(F)c1` [6j, N^2-(4′-Cyanophenyl)amino-6-(2”,6”-difluoro-4”-propylcarbmethoxy)phenoxypyr idin-3-amine] has an EC50 [3, 14] of 99 ± 19 nM and a CC50 [8] of 15300 nM.
For `N#Cc1ccc(Nc2nc(Oc3c(F)cc(/C=C/C(N)=O)cc3F)ccc2N)cc1` [6k, (E)-N^2-(4′-Cyanophenyl)amino-6-(2”,6”-difluoro-4”-(2-carbamoyl)vinyl)phenoxy pyridin-3-amine], the EC50 [3, 14] was 614 ± 118 nM and the CC50 [8] was > 24600 nM.
For `N#CCCc1cc(F)c(Oc2ccc(N)c(Nc3ccc(C#N)cc3)n2)c(F)c1` [6l, 6-(4”-(2-Cyanoethyl)-2”,6”-difluoro)phenoxy-N^2-(4′-cyanophenyl)aminopyridin-3-amine], the EC50 [3, 14] was 2.81 ± 0.59 nM and the CC50 [8] was > 10200 nM.
For `N#Cc1ccc(Nc2nc(Oc3c(F)cc(CCCO)cc3F)ccc2N)cc1` [6n, N^2-(4′-Cyanophenyl)amino-6-(2”,6”-difluoro-4”-(3-hydroxypropyl)phenoxy) pyridin-3-amine], the EC50 [3, 14] was 48 ± 9.8 nM and the CC50 [8] was > 25200 nM.
For `N#Cc1ccc(Nc2nc(Oc3c(Br)cc(C#N)cc3Br)ccc2N)cc1` [8a, 6-(4”-Cyano-2”,6”-dibromo)phenoxy-N^2-(4′-cyanophenyl)pyridin-2,3-diamine], the “Aqueous solubility pH 2.0” value [6] was 0.79 μg/mL, the “Aqueous solubility pH 7.4” value [6] was 0.72 μg/mL and the EC50 [2, 16] was 12.4 nM. For the same compound, the EC50 [3, 14] was 0.99 nM and 0.93 nM, the EC50 [3, 15] was 0.93 nM and the “Resistance fold change A17” value [12] was 30.8. The EC50 [12] was 384 nM, the “Resistance fold change RTMDR” value [7] was 2.6 and the EC50 [7] was 2.47 nM. For the same compound, the CC50 [8] was 13200 nM, the “Resistance fold change K101E” value [9] was 3.3 and the EC50 [9] was 3.09 nM. For the same compound, the “HLM t1/2” value [5] was 41.66 min, the “Resistance fold change E138K” value [10] was 5.8 and the EC50 [10] was 5.44 nM. The “log P” value [11] was 3.30.
With `N#C/C=C/c1cc(Br)c(Oc2ccc(N)c(Nc3ccc(C#N)cc3)n2)c(Br)c1` [8b, (E)-N^2-(4′-Cyanophenyl)amino-6-(4”-cyanovinyl-2”,6”-dibromo)phenoxypyridin-3-diamine] the “Aqueous solubility pH 2.0” value [6] was 0.63 μg/mL, the “Aqueous solubility pH 7.4” value [6] was 0.62 μg/mL and the EC50 [2, 16] was 3.04 nM. The EC50 [3, 14] was 0.33 ± 0.09 nM, the EC50 [3, 15] was 0.33 nM and the “Resistance fold change A17” value [12] was 65.7. For the same compound, the EC50 [12] was 200 nM, the “Resistance fold change RTMDR” value [7] was 2.2 and the EC50 [7] was 0.74 nM. The CC50 [8] was 8220 nM, the “Resistance fold change K101E” value [9] was 23.1 and the EC50 [9] was 7.63 nM. For the same compound, the “HLM t1/2” value [5] was 21.87 min, the “Resistance fold change E138K” value [10] was 12.4 and the EC50 [10] was 4.11 nM. For the same compound, the “log P” value [11] was 3.55.
With `COc1cc(/C=C/C#N)cc(Br)c1Oc1ccc(N)c(Nc2ccc(C#N)cc2)n1` [8c, (E)-6-(2”-Bromo-4”-cyanovinyl-6”-methoxy)phenoxy-N^2-(4′-cyanophenyl) pyridin-2,3-diamine] the “Aqueous solubility pH 2.0” value [6] was 0.82 μg/mL, the “Aqueous solubility pH 7.4” value [6] was 0.50 μg/mL and the EC50 [2, 16] was 4.53 nM. For the same compound, the EC50 [3, 14] was 3.25 ± 0.89 nM, the EC50 [3, 15] was 3.25 nM and the “resistance fold change (RFC), range over resistant strains” value [13] was 1.1–2.1. The “Resistance fold change A17” value [12] was 18.6, the EC50 [12] was 84.4 nM and the “Resistance fold change RTMDR” value [7] was 1.1. The EC50 [7] was 3.46 nM, the CC50 [8] was 21000 nM and the “Resistance fold change K101E” value [9] was 1.2. The EC50 [9] was 3.9 nM, the “HLM t1/2” value [5] was 54.7 min and 54.71 min and the “Resistance fold change E138K” value [10] was 2.1. For the same compound, the EC50 [10] was 6.93 nM and the “log P” value [11] was 3.31.
For `N#C/C=C/c1cc(Cl)c(Oc2ccc(N)c(Nc3ccc(C#N)cc3)n2)c(Cl)c1` [8d, (E)-N^2-(4′-Cyanophenyl)amino-6-(4”-cyanovinyl-2”,6”-dichloro)phenoxypyridin-3-amine], the “Aqueous solubility pH 2.0” value [6] was 0.81 μg/mL, the “Aqueous solubility pH 7.4” value [6] was 0.70 μg/mL and the EC50 [3, 14] was 8.14 ± 2.49 nM. For the same compound, the CC50 [8] was 10700 nM, the “HLM t1/2” value [5] was 39.61 min and the “log P” value [11] was >5.
For `COc1cc(/C=C/C#N)ccc1Oc1ccc(N)c(Nc2ccc(C#N)cc2)n1` [8e, (E)-N^2-(4′-Cyanophenyl)amino-6-(2”-methoxy-4”-cyanovinyl)phenoxypyridin-3-amine], the EC50 [3, 14] was 16.7 ± 4.33 nM and the CC50 [8] was > 20600 nM.
“N^2-(4′-Cyanophenyl)amino-6-(4”-(2-cyano)propylcarbamoyl-2”,6”-difluoro)phen oxypyridin-3-amine [6m]” gave an EC50 [3, 14] of 350 ± 52 nM and a CC50 [8] of 15100 nM.
